Measured values: ChEMBL document CHEMBL2331319, “Development of N-Hydroxycinnamamide-Based Histone Deacetylase Inhibitors with Indole-Containing Cap Group” (ACS Med Chem Lett, 2013)
Active and inactive are the calls of the source. The rule behind the calls is not given here.

Experiments:
Histone deacetylase = assay: Inhibition of HDAC in human HeLa cell nuclear extract using Boc-Lys(acetyl)-AMC as substrate preincubated with enzyme for 5 mins prior to substrate addition measured after 30 mins by fluorescence assay; format: protein assay
PC-3 = assay: Inhibition of human PC3 cell proliferation after 48 hrs by MTT assay; format: functional, cell-based; conditions: PC-3, 48 h
U-937 [1] = assay: Inhibition of human U937 cell proliferation after 48 hrs by MTT assay; format: functional, cell-based; conditions: U-937, 48 h
[2] = Inhibition of human ES2 cell proliferation after 48 hrs by MTT assay; format: functional, cell-based; conditions: ES-2, 48 h
MDA-MB-231 [3] = assay: cells; format: functional, cell-based; conditions: Homo sapiens, MDA-MB-231, 48 h
A549 = assay: Inhibition of human A549 cell proliferation after 48 hrs by MTT assay; format: functional, cell-based; conditions: A549, 48 h
HCT-116 = assay: Inhibition of human HCT116 cell proliferation after 48 hrs by MTT assay; format: functional, cell-based; conditions: HCT-116, 48 h
U-937 [4] = assay: Antitumor activity against human U937 cells xenografted in athymic nude mouse assessed as T/C ratio at 20 mg/kg/day, po administered 10 days after tumor inoculation for 3 weeks; format: functional
U-937 [5] = assay: Antitumor activity against human U937 cells xenografted in athymic nude mouse assessed as tumor growth inhibition at 20 mg/kg/day, po administered 10 days after tumor inoculation for 3 weeks measured every three days by vernier caliper; format: functional; conditions: read-out: TGI
Outline: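 U937 xenografts in nude mice, seven mice per group. Tamibarotene served as the positive control. Growth curves of the implanted tumours were followed over the treatment period and reported as mean ± SD.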

Mus musculus [6] = assay: Toxicity in athymic nude mouse xenografted with human U937 cells assessed as liver injury at 60 mg/kg/day, po administered 10 days after tumor inoculation for 3 weeks; format: organism-based, U-937; design: route oral; conditions: in vivo
MDA-MB-231 [7] = assay: Increase in histone H4 acetylation in human MDA-MB-231 cells at 1 uM after 3 to 24 hrs by Western blot analysis; format: functional, cell-based
Outline: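 MDA-MB-231 cells were exposed at 1 μM for 3 h and 24 h. Lysates were immunoblotted for acetylated histone H4, with β-actin as the loading control.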

Mus musculus [8] = assay: Toxicity in athymic nude mouse xenografted with human U937 cells assessed as spleen injury at 60 mg/kg/day, po administered 10 days after tumor inoculation for 3 weeks; format: organism-based, U-937; design: route oral; conditions: in vivo
U-937 [9] = assay: Antitumor activity against human U937 cells xenografted in athymic nude mouse assessed as tumor growth inhibition at 60 mg/kg/day, po administered 10 days after tumor inoculation for 3 weeks measured every three days by vernier caliper; format: functional; conditions: read-out: TGI
Outline: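 U937 xenografts in nude mice, seven per group, with oral dosing and a reference agent as positive control. Tumour growth was followed as a growth curve, and the data are given as mean ± SD.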

U-937 [10] = assay: Antitumor activity against human U937 cells xenografted in athymic nude mouse assessed as T/C ratio at 60 mg/kg/day, po administered 10 days after tumor inoculation for 3 weeks; format: functional
Outline: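 U937 cells implanted in nude mice, seven per group; oral dosing with a positive-control group run alongside. Tumour growth was followed as a growth curve, data given as mean ± SD; efficacy was expressed as tumour growth inhibition and relative increment ratio.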

Mus musculus [11] = assay: Toxicity in athymic nude mouse xenografted with human U937 cells assessed as body weight loss at 60 mg/kg/day, po administered 10 days after tumor inoculation for 3 weeks; format: organism-based, U-937; design: route oral; conditions: in vivo

`COc1cc(/C=C/C(=O)NO)ccc1OC[C@H](Cc1c[nH]c2ccccc12)NC(=O)[C@@H](NC(=O)OC(C)(C)C)C(C)C` gave an IC50 (Histone deacetylase) of 0.43 µM.

For `COc1cc(/C=C/C(=O)NO)ccc1OC[C@H](Cc1c[nH]c2ccccc12)NC(=O)CNC(=O)OC(C)(C)C`, the IC50 (PC-3) was 10.5 µM, the IC50 (U-937 [1]) was 3.1 µM and the IC50 [2] was 29.2 µM. It also gave an IC50 (MDA-MB-231 [3]) of 7.2 µM, an IC50 (A549) of 11.8 µM and an IC50 (HCT-116) of 6 µM. It also gave an IC50 (Histone deacetylase) of 0.17 µM.

With `COc1cc(/C=C/C(=O)NO)ccc1OC[C@H](Cc1c[nH]c2ccccc12)NS(=O)(=O)c1c(C(C)C)cc(C(C)C)cc1C(C)C` the IC50 (Histone deacetylase) was “ND(Insoluble)”.

Compound `CC1(C)CCC(C)(C)c2cc(NC(=O)c3ccc(C(=O)O)cc3)ccc21` [TAMIBAROTENE] has an Activity (U-937 [4]) of 85% and an inhibition in vivo at 20 mg/kg/day (U-937 [5]) of 33%.

`COc1cc(/C=C/C(=O)NO)ccc1OC[C@H](Cc1c[nH]c2ccccc12)NC(=O)[C@@H]1CCCN1C(=O)OC(C)(C)C` showed an IC50 (Histone deacetylase) of 0.43 µM.

`CC[C@H](C)[C@H](NC(=O)OC(C)(C)C)C(=O)N[C@H](COc1ccc(/C=C/C(=O)NO)cc1OC)Cc1c[nH]c2ccccc12` showed an IC50 (Histone deacetylase) of 0.38 µM.

Work on `COc1cc(/C=C/C(=O)NO)ccc1OC[C@H](Cc1c[nH]c2ccccc12)NC(=O)[C@H](C)NC(=O)OC(C)(C)C` yielded an IC50 (PC-3) of 10.4 µM, an IC50 (U-937 [1]) of 2.2 µM and an IC50 [2] of 25.1 µM. For the same compound, the IC50 (MDA-MB-231 [3]) was 4.5 µM, the IC50 (A549) was 4.2 µM and the IC50 (HCT-116) was 3.8 µM. It also gave an IC50 (Histone deacetylase) of 0.16 µM.

With `CCCC(CCC)C(=O)N[C@H](COc1ccc(/C=C/C(=O)NO)cc1OC)Cc1c[nH]c2ccccc12` the IC50 (PC-3) was 3.7 µM, the Activity (Mus musculus [6]) was “Non-toxic” and the IC50 (U-937 [1]) was 1.8 µM. The Activity (MDA-MB-231 [7]) was “Active”, the IC50 [2] was 5.4 µM and the IC50 (MDA-MB-231 [3]) was 3.1 µM. For the same compound, the IC50 (A549) was 4.4 µM, the Activity (Mus musculus [8]) was “Non-toxic” and the inhibition in vivo at 60 mg/kg/day (U-937 [9]) was 53%. The Activity (U-937 [10]) was 42%, the IC50 (HCT-116) was 5.5 µM and the Activity (Mus musculus [11]) was “Non-toxic”.

For `COc1cc(CCC(=O)NO)ccc1OC[C@H](Cc1c[nH]c2ccccc12)NC(=O)OC(C)(C)C`, the IC50 (Histone deacetylase) was 2.09 µM.

In the case of `COc1cc(/C=C/C(=O)NO)ccc1OC[C@H](Cc1c[nH]c2ccccc12)NC(=O)[C@@H](NC(=O)OC(C)(C)C)[C@@H](C)O`, the IC50 (PC-3) is reported as 5.4 µM, the IC50 (U-937 [1]) is reported as 2.7 µM and the IC50 [2] is reported as 8.9 µM. It also gave an IC50 (MDA-MB-231 [3]) of 7.2 µM, an IC50 (A549) of 7 µM and an IC50 (HCT-116) of 2.4 µM. The IC50 (Histone deacetylase) was 0.18 µM.

`COc1cc(/C=C/C(=O)NO)ccc1OC[C@H](Cc1c[nH]c2ccccc12)NC(=O)[C@H](Cc1c[nH]c2ccccc12)NC(=O)OC(C)(C)C` gave an IC50 (Histone deacetylase) of 0.49 µM.

Compound `COc1cc(/C=C/C(=O)NO)ccc1OC[C@H](Cc1c[nH]c2ccccc12)NS(=O)(=O)c1ccc(NC(C)=O)cc1` has an IC50 (Histone deacetylase) of 0.71 µM.

`COc1cc(/C=C/C(=O)NO)ccc1OC[C@H](Cc1c[nH]c2ccccc12)NC(=O)c1ccc(NC(=O)OC(C)(C)C)cc1` gave an IC50 (Histone deacetylase) of 0.73 µM.

Compound `COc1cc(/C=C/C(=O)NO)ccc1OC[C@H](Cc1c[nH]c2ccccc12)NS(=O)(=O)c1ccc(F)cc1` has an IC50 (Histone deacetylase) of 1.06 µM.

With `COc1cc(/C=C/C(=O)NO)ccc1OC[C@H](Cc1c[nH]c2ccccc12)NC(=O)[C@@H]1CC2(CN1C(=O)OC(C)(C)C)SCCS2` the IC50 (Histone deacetylase) was 0.8 µM.

`COc1cc(/C=C/C(=O)NO)ccc1OC[C@H](Cc1c[nH]c2ccccc12)NC(=O)[C@H](CCSC)NC(=O)OC(C)(C)C` gave an IC50 (PC-3) of 5.8 µM, an IC50 (U-937 [1]) of 2.2 µM and an IC50 [2] of 4.4 µM. For the same compound, the IC50 (MDA-MB-231 [3]) was 6.8 µM, the IC50 (A549) was 1.6 µM and the IC50 (HCT-116) was 5.9 µM. The IC50 (Histone deacetylase) was 0.18 µM.

With `COc1cc(/C=C/C(=O)NO)ccc1OC[C@H](Cc1c[nH]c2ccccc12)NC(=O)OC(C)(C)C` the IC50 (Histone deacetylase) was 0.65 µM.

With `COc1cc(/C=C/C(=O)NO)ccc1OC[C@H](Cc1c[nH]c2ccccc12)NC(=O)C1CCN(C(=O)OC(C)(C)C)CC1` the IC50 (Histone deacetylase) was 1.12 µM.

`COc1cc(/C=C/C(=O)NO)ccc1OC[C@H](Cc1c[nH]c2ccccc12)NC(=O)[C@H](CC(C)C)NC(=O)OC(C)(C)C` gave an IC50 (Histone deacetylase) of 0.57 µM.

`COc1cc(/C=C/C(=O)NO)ccc1OC[C@H](Cc1c[nH]c2ccccc12)NC(=O)[C@H](Cc1ccccc1)NC(=O)OC(C)(C)C` gave an IC50 (Histone deacetylase) of 0.62 µM.

For `COc1cc(/C=C/C(=O)NO)ccc1OC[C@H](Cc1c[nH]c2ccccc12)NC(=O)[C@H](CO)NC(=O)OC(C)(C)C`, the IC50 (PC-3) was 8.2 µM, the IC50 (U-937 [1]) was 3.9 µM and the IC50 [2] was 9.5 µM. The IC50 (MDA-MB-231 [3]) was 11.7 µM, the IC50 (A549) was 13.5 µM and the IC50 (HCT-116) was 9.4 µM. The IC50 (Histone deacetylase) was 0.14 µM.

`O=C(CCCCCCC(=O)Nc1ccccc1)NO` [VORINOSTAT] showed an IC50 (U-937 [1]) of 2.3 µM and an IC50 [2] of 12.7 µM.

With `COc1cc(/C=C/C(=O)NO)ccc1OC[C@H](Cc1c[nH]c2ccccc12)NS(=O)(=O)c1ccc(Cl)cc1` the IC50 (Histone deacetylase) was 1.47 µM.

For `COc1cc(/C=C/C(=O)NO)ccc1OC[C@H](Cc1c[nH]c2ccccc12)NC(=O)[C@H](Cc1ccc(O)cc1)NC(=O)OC(C)(C)C`, the IC50 (Histone deacetylase) was 0.32 µM.

`COc1cc(/C=C/C(=O)NO)ccc1OC[C@H](Cc1c[nH]c2ccccc12)NC(=O)[C@H](CCCCNC(=O)OC(C)(C)C)NC(=O)OC(C)(C)C` gave an IC50 (Histone deacetylase) of 1.17 µM.

Compound `COc1cc(/C=C/C(=O)NO)ccc1OC[C@@H](N)Cc1c[nH]c2ccccc12.Cl` has an IC50 (Histone deacetylase) of 2.91 µM.
